The results in this text go back to ChEMBL document CHEMBL1157241, “Search for Hsp90 inhibitors with potential anticancer activity: isolation and SAR studies of radicicol and monocillin I from two plant-associated fungi of the Sonoran desert” (J Nat Prod, 2006).

The structures appear in SMILES notation. Active and inactive are the calls of the source. No cut-off for these calls is given here.

The species named for one data set is Oryctolagus cuniculus. The data set can be described thus: Inhibition of Hsp90 in rabbit reticulocyte lysate assessed as inhibition of heat-denatured firefly luciferase renaturation at 10 uM relative to geldanamycin. Summed up:
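Rabbit reticulocyte lysate with an ATP-regenerating system (10 mM phosphocreatine, 1 mM ATP, 17.5 units creatine phosphokinase) was preincubated 20 min with compound in DMSO. Firefly luciferase (100 nM, pH 7.8 tricine buffer) was heat-denatured 8 min at 40 °C, then diluted 10-fold into the lysate and incubated at 28 °C. Luminescence was read in triplicate at 3 min and expressed as % of DMSO control.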

Data set [1] relates to MCF7. The data set can be described thus: Antiproliferative activity against human MCF7 cells at 1 uM by MTT assay. Format: functional, cell-based.
The nature of data set [2]: Cytotoxicity against in mouse 3T3-Y9/B12 cells at 10 uM. Format: cell-based. The essentials:
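Mouse 3T3-Y9/B12 heat-shock reporter cells were plated at 20 000 cells/well and left to attach overnight. Compound was added at 10.0 µM in triplicate wells and incubated overnight. Treated wells were then examined by microscope for toxicity, recording whether any living cells remained.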

For another data set, the species on record is Mus musculus. The data set can be described thus: Induction of heat shock response in mouse 3T3-Y9/B12 cells at 5 uM by fluorescence technique relative to geldanamycin. Format: functional, cell-based. Summed up:
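3T3-Y9/B12 reporter cells were plated at 20 000 cells/well and attached overnight. Triplicate wells received compound at 5.0 µM, GDA positive control at 5.0 µM, or DMSO vehicle (≤0.1%). After overnight incubation, wells were rinsed and read in PBS by fluorescence (ex 485, em 525 nm). Signal was expressed as percentage of DMSO control, mean ± SD of triplicates, with three independent experiments.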

For data set [3], the system named is MCF7. The data set can be described thus: Antiproliferative activity against human MCF7 cells by MTT assay. Format: functional, cell-based. The essentials:
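MCF-7 cells were seeded at 2000 cells/well and dosed the next day with serial dilutions in triplicate. GDA was the positive control and DMSO vehicle the negative control. After 3 days at 37 °C under 5% CO2, MTT was added for 3 h in the dark. Medium was replaced with DMSO and absorbance read at 570 nm, minus 650 nm background.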
(In general: Formazan colour is commonly taken as a measure of viable cells.)

As usually defined, the IC50 is the concentration needed to halve the response being measured. Read a low IC50 as inhibition by little substance.

`C[C@H]1CCC[C@@H](O)CCCCCc2cc(O)cc(O)c2C(=O)O1` (stereo in doubt; 14): the outcome in the data set listed under Oryctolagus cuniculus was Active. In addition, in the data set with MCF7 [1], the result was inactive.
For `C[C@H]1CCC[C@@H](O)CCCCCc2cc(O)cc(O)c2C(=O)O1` (stereo in doubt; 16), in the data set filed under Oryctolagus cuniculus, the result was Active. Further, the result with MCF7 [1] was inactive.
Consider `COc1cc2c(c(OC)c1)C(=O)O[C@H](C)C[C@H]1O[C@@H]1/C=C\C=C\C(=O)C2` [DIMETHYL MONOCILLIN I], for which, in data set [2], the Activity result was “Toxic”.
For `COc1cc(OC)c2c(c1Cl)CC(=O)/C=C/C=C\[C@H]1O[C@@H]1C[C@@H](C)OC2=O` [DIMETHYL RADICICOL], the outcome in the data set listed under Mus musculus was Active. Besides, the Activity result in data set [2] is “Toxic”. For the same compound, the result in the data set on MCF7 [1] was inactive.
Take `C[C@@H]1C[C@H](O)CCCCCC(=O)Cc2cc(O)cc(O)c2C(=O)O1` [HEXAHYDROMONOCILLIN I]: the Activity result in data set [2] was “Toxic”.
In the case of `C[C@@H]1C[C@H](O)CCCCCC(=O)Cc2c(Cl)c(O)cc(O)c2C(=O)O1` [HEXAHYDRORADICICOL], the Activity result in data set [2] was “Toxic”.
As to `C[C@@H]1C[C@H]2O[C@@H]2/C=C\C=C\C(=O)Cc2cc(O)cc(O)c2C(=O)O1` [MONOCILLIN I], the outcome in the data set listed under Mus musculus and in the data set filed under Oryctolagus cuniculus was Active. Further, the Activity entry in data set [2] is on record as “Toxic”. This compound also registered a half-inhibitory concentration (IC50) with MCF7 [3] of 340 nM.
Regarding `COc1cc(O)c2c(c1)CC(=O)/C=C/C=C\[C@H]1O[C@@H]1C[C@@H](C)OC2=O` [MONOMETHYL MONOCILLIN I], in the data set listed under Mus musculus, the result was Active. Further, the Activity entry in data set [2] was “Toxic”. Besides, the outcome in the data set with MCF7 [1] was inactive.
Turning to `COc1cc(O)c2c(c1Cl)CC(=O)/C=C/C=C\[C@H]1O[C@@H]1C[C@@H](C)OC2=O` [MONOMETHYL RADICICOL], the result in the data set filed under Mus musculus and in the data set listed under Oryctolagus cuniculus was Active. The Activity result in data set [2] is “Toxic”. Also, it took 900 nM to reach half-maximal inhibition in the data set on MCF7 [3] (IC50).
Take `C[C@@H]1C[C@H]2O[C@@H]2/C=C\C=C\C(=O)Cc2c(Cl)c(O)cc(O)c2C(=O)O1` [RADICICOL]: the result in the data set filed under Mus musculus and in the data set filed under Oryctolagus cuniculus was Active. Moreover, in data set [2], the Activity result is “Toxic”. In addition, in the data set on MCF7 [3], the half-maximal inhibitory concentration (IC50) amounted to 30 nM.
In the case of `C[C@@H]1C[C@H]2O[C@@H]2CCCCC(=O)Cc2cc(O)cc(O)c2C(=O)O1` [TETRAHYDROMONOCILLIN I], the result in the data set filed under Mus musculus and in the data set filed under Oryctolagus cuniculus was Active. The Activity entry in data set [2] is given as “Toxic”. Moreover, the outcome in the data set with MCF7 [1] was inactive.
As for `C[C@@H]1C[C@H]2O[C@@H]2CCCCC(=O)Cc2c(Cl)c(O)cc(O)c2C(=O)O1` [TETRAHYDRORADICICOL], the outcome in the data set filed under Mus musculus and in the data set filed under Oryctolagus cuniculus was Active. Also, in data set [2], the Activity entry is “Toxic”. Also, the IC50 in the data set on MCF7 [3] was found to be 190 nM.
On to `C[C@H]1CCCC(=O)CCCCCc2cc(O)cc(O)c2C(=O)O1` [ZEARALANONE], for which the Activity result in data set [2] is given as “Toxic”.
With `C[C@H]1CCCC(=O)CCC/C=C/c2cc(O)cc(O)c2C(=O)O1` [ZEARALENONE], the Activity result in data set [2] was “Toxic”. In the data set listed under Oryctolagus cuniculus, the outcome was Active. In addition, the outcome in the data set with MCF7 [1] was inactive.
With `C[C@H]1CCC[C@H](O)CCCCCc2cc(O)cc(O)c2C(=O)O1` [ZERANOL], in data set [2], the Activity entry is “Toxic”.
